Fewer inactive variants are shown than the library holds.

Consider 38 variants from the RNAGym collection of RNA variant scans (doi:10.1126/science.aae0568).

B1: tRNA (parent)
chain: GUUCCGUUGGCGUAAUGGUAACGCGUCUCCCUCCUAAGGAGAAGACUGCGGGUUCGAGUCCCGUACGGAACG

Variants of B1 are the subject of the data set. Put plainly: yeast fitness relative to wild type (ratio to wild type); higher = fitter; tRNA-Arg(CCU), competitive growth, 37 C, YPD. The essentials:
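A pool of Saccharomyces cerevisiae strains, each with a tRNA-Arg(CCU) gene variant at the native genomic locus, was competed in YPD at 37°C for 24 hours across six parallel replicates. The variants had been chemically synthesised at a 3% per-site mutation rate over 69 sites, and gene amplicons before and after competition were read by 100-nucleotide paired-end sequencing. Darwinian fitness relative to wild type rested on changes in genotype frequencies. Genotypes required ≥ 100 starting reads, and estimates < 0.5 were set to 0.5.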
With GUUCCGUUGGCGUAAUGGUAACGCGUCUCCCUCCUAAGGAGAAGAUUGCAGGUUCGAGUCCCGUACGGAACG [C46U G50A], the yeast fitness was 0.965.
Take GUUCCGUUGGCGUAAUGGUAACGCGUCUCCCUCCUAAGGAGAAGAUUGCGGGUUCGAGUCCCGUACGGAGCG [C46U A70G]: the yeast fitness stood at 1.05.
As for GUUCCGUUGGCGUAAUGGUAACGCGUCUCCCUCCUAAGGAGAAGAUUGCGGGUUCGAGUCCCGUACGGAUCG [C46U A70U], the figure is 1.05; as for GUUCCGUUGGCGUAAUGGUAACGCGUCUCCCUCCUAAGGAGAAGAGUGCGGGUUCGAGUCCCAUACGGAACG [C46G G63A], 0.798.
GUUCCGUUGGCGUAAUGGUAACGCGUCUCCCUCCUAAGGAGAAGAGUGCGGGUUCGAGUCCCCUAAGGAACG [C46G G63C C66A]: the yeast fitness is no more than 0.5.
To GUUCCGUUGGCGUAAUGGUAACGCGUCUCCCUCCUAAGGAGAAGAGUGCGGGUUCGAGUCCGGUACUGAACG [C46G C62G G67U] belongs 0.542; to GUUCCGUUGGCGUAAUGGUAACGCGUCUCCCUCCUAAGGAGAAGAUUGCGGCUUCGAGUCCCGUACGGAACG [C46U G52C], 0.614; to GUUCCGUUGGCGUAAUGGUAACGCGUCUCCCUCCUAAGGAGAAGAUUGCGGAUUCGAGUCCCGUACGGAACG [C46U G52A], 0.729.
As for GUUCCGUUGGCGUAAUGGUAACGCGUCUCCCUCCUAAGGAGAAGAUUGCGGGUUCGAGUCGCGUACGGAACG [C46U C61G], the figure is 0.593; as for GUUCCGUUGGCGUAAUGGUAACGCGUCUCCCUCCUAAGGAGAAGAUUGCGGGUUACAGUCCCGUGCGGAACG [C46U C55A G56C A65G], no more than 0.5.
To GUUCCGUUGGCGUAAUGGUAACGCGUCUCCCUCCUAAGGAGAAGAUUGCAGGUUCGAGUCCCGUAUGGAACG [C46U G50A C66U] belongs 0.792; to GUUCCGUUGGCGUAAUGGUAACGCGUCUCCCUCCUAAGGAGAAGAGUGCGGGUUCGAGUCACGUCCGGAACG [C46G C61A A65C], no more than 0.5; to GUUCCGUUGGCGUAAUGGUAACGCGUCUCCCUCCUAAGGAGAAGAUUGCGGGUUAGAGUCCCGUAUGGAACG [C46U C55A C66U], 0.555.
Turning to GUUCCGUUGGCGUAAUGGUAACGCGUCUCCCUCCUAAGGAGAAGAUUGCGGGUUCGAGUCCCGUGCGGAACG [C46U A65G], the yeast fitness worked out at 0.877.
Consider GUUCCGUUGGCGUAAUGGUAACGCGUCUCCCUCCUAAGGAGAAGAUUGCGGGUUCGACUCCCGUACGGAACG [C46U G58C], for which the yeast fitness stood at 0.825.
To GUUCCGUUGGCGUAAUGGUAACGCGUCUCCCUCCUAAGGAGAAGAUUGCGGGUUCGAAUCCCGUACGGAACG [C46U G58A] belongs 0.985; to GUUCCGUUGGCGUAAUGGUAACGCGUCUCCCUCCUAAGGAGAAGAGUACGGGUUCGACUCCCGUACGGAACG [C46G G48A G58C], 1.15.
To GUUCCGUUGGCGUAAUGGUAACGCGUCUCCCUCCUAAGGAGAAGAUUGCGGGUUCCAGUCCCGUACGGAACG [C46U G56C] belongs 0.698; to GUUCCGUUGGCGUAAUGGUAACGCGUCUCCCUCCUAAGGAGAAGAUUGCGGGUUCAAGUCCCGUACGGAACG [C46U G56A], 0.978; to GUUCCGUUGGCGUAAUGGUAACGCGUCUCCCUCCUAAGGAGAAGAGUGCGGGUUCGAGUCCCGAACGGAACG [C46G U64A], 0.889.
To GUUCCGUUGGCGUAAUGGUAACGCGUCUCCCUCCUAAGGAGAAGAUUGAGGGUUCGAGUCCUGUACGGAACG [C46U C49A C62U] belongs 0.555.
Consider GUUCCGUUGGCGUAAUGGUAACGCGUCUCCCUCCUAAGGAGAAGAGUGCGGGUCCGAGUCCCGUACGGAACG [C46G U54C], for which the yeast fitness was found to be 0.697.
As for GUUCCGUUGGCGUAAUGGUAACGCGUCUCCCUCCUAAGGAGAAGAUUACGGGUUCAAGUCCCGUACGGAACG [C46U G48A G56A], the figure is 0.848.
To GUUCCGUUGGCGUAAUGGUAACGCGUCUCCCUCCUAAGGAGAAGAUUGCGAGUUCGAGUCCCGUAUGGAACG [C46U G51A C66U] belongs 0.778; to GUUCCGUUGGCGUAAUGGUAACGCGUCUCCCUCCUAAGGAGAAGAGUGCCGGUUCAUGUCCCGUACGGAACG [C46G G50C G56A A57U], no more than 0.5; to GUUCCGUUGGCGUAAUGGUAACGCGUCUCCCUCCUAAGGAGAAGAUUGUGGGUUCGAGUCCCGUAUGGAACG [C46U C49U C66U], 0.806.
For the variant GUUCCGUUGGCGUAAUGGUAACGCGUCUCCCUCCUAAGGAGAAGAUUGCGCGUUCGAGUCCCGUACGGACCG [C46U G51C A70C], the yeast fitness amounted to 0.504.
For GUUCCGUUGGCGUAAUGGUAACGCGUCUCCCUCCUAAGGAGAAGAUUGCGCGUUCGAGUCCCGUACGGAUCG [C46U G51C A70U], the yeast fitness was found to be 0.557.
Take GUUCCGUUGGCGUAAUGGUAACGCGUCUCCCUCCUAAGGAGAAGAUUGCGGGUUACAGUCCCGUACGGAACG [C46U C55A G56C]: the yeast fitness was 0.561.
As for GUUCCGUUGGCGUAAUGGUAACGCGUCUCCCUCCUAAGGAGAAGAUUGCGGGUUUGAGUCGCGUACGGAACG [C46U C55U C61G], the figure is no more than 0.5.
To GUUCCGUUGGCGUAAUGGUAACGCGUCUCCCUCCUAAGGAGAAGAUUACGGGUUCGAGUCCCGUACGGAACG [C46U G48A] belongs 0.93; to GUUCCGUUGGCGUAAUGGUAACGCGUCUCCCUCCUAAGGAGAAGAGUGCGGGUUCGAAGCCCGUACGGAACG [C46G G58A U59G], no more than 0.5.
To GUUCCGUUGGCGUAAUGGUAACGCGUCUCCCUCCUAAGGAGAAGAUUGCGCGUUCGAGUCCCGUAGGGAACG [C46U G51C C66G] belongs no more than 0.5.
GUUCCGUUGGCGUAAUGGUAACGCGUCUCCCUCCUAAGGAGAAGAGUGCGGGUUCAAGUCCCGUACGGAACG [C46G G56A]: the yeast fitness was 1.03.
GUUCCGUUGGCGUAAUGGUAACGCGUCUCCCUCCUAAGGAGAAGAUUGCGGGUUCAAGUCCCGUACGGAGCG [C46U G56A A70G]: the yeast fitness came out at 0.697.
As for GUUCCGUUGGCGUAAUGGUAACGCGUCUCCCUCCUAAGGAGAAGAUUGCGGGUUCGAGUCCCGUACAGAACG [C46U G67A], the figure is 0.986; as for GUUCCGUUGGCGUAAUGGUAACGCGUCUCCCUCCUAAGGAGAAGAUUGCGGGUUCGAGUCCCGUACUGAACG [C46U G67U], 0.869.
To GUUCCGUUGGCGUAAUGGUAACGCGUCUCCCUCCUAAGGAGAAGAGUGCGGGUUCGAGUUCCGUACGCAACG [C46G C60U G68C] belongs no more than 0.5.
